# Test results as given in ChEMBL document CHEMBL1926550, “Synthesis and antibacterial activity of naphthyridone derivatives containing mono/difluoro-methyloxime pyrrolidine scaffolds” (2012).
# Assays:
# Type in all cases: functional
# [1] = test system: Staphylococcus epidermidis; assay: Ratio of ciprofloxacin ED50 to compound ED50 for methicillin-resistant Staphylococcus epidermidis 10-4 infected KM mouse systemic infection model
# Staphylococcus aureus [2] = assay: Antibacterial activity against methicillin-resistant Staphylococcus aureus 10-4 after 18 hrs by two fold serial dilution method; conditions: 10-4, 18 h
# Procedure, shortened: (§1)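 Agar two-fold serial dilution in melted Mueller-Hinton agar, 128 to 0.008 μg/mL. Plates inoculated with 10⁴ cfu, incubated 35 °C for 18 h. MIC taken as lowest concentration giving no visible growth on the plate.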
# Enterococcus faecium [3] = assay: Antibacterial activity against Enterococcus faecium 09-2 after 18 hrs by two fold serial dilution method; conditions: 09-2, 18 h
# Procedure, shortened: (§2)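 Agar two-fold serial dilution in melted Mueller-Hinton agar, final concentrations 128 down to 0.008 μg/mL. Plates inoculated with 10⁴ cfu and incubated at 35 °C for 18 h. MIC taken as the lowest concentration giving no visible growth on the plate.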
# [4] = test system: Staphylococcus epidermidis; assay: Antibacterial activity against methicillin-resistant Staphylococcus epidermidis 10-2 after 18 hrs by two fold serial dilution method; conditions: 10-2, 18 h; procedure, shortened: as §1
# Staphylococcus aureus [5] = assay: Antibacterial activity against methicillin-sensitive Staphylococcus aureus 10-5 after 18 hrs by two fold serial dilution method; conditions: 10-5, 18 h; procedure, shortened: as §2
# Staphylococcus aureus [6] = assay: Antibacterial activity against methicillin-sensitive Staphylococcus aureus 10-4 after 18 hrs by two fold serial dilution method; conditions: 10-4, 18 h; procedure, shortened: as §2
# [7] = test system: Staphylococcus epidermidis; assay: Antibacterial activity against methicillin-sensitive Staphylococcus epidermidis 10-2 after 18 hrs by two fold serial dilution method; conditions: 10-2, 18 h; procedure, shortened: as §2
# Pseudomonas aeruginosa [8] = assay: Ratio of ciprofloxacin ED50 to compound ED50 for Pseudomonas aeruginosa 10-1 infected KM mouse systemic infection model
# Streptococcus pneumoniae = assay: Antibacterial activity against Streptococcus pneumoniae 10-1 after 18 hrs by two fold serial dilution method; conditions: 10-1, 18 h; procedure, shortened: as §2
# Escherichia coli [9] = assay: Antibacterial activity against Escherichia coli 10-2 infected KM mouse systemic infection model assessed as decrease in mouse mortality administered orally twice after 1 and 4 hrs post infection measured up to 7 days; conditions: 10-2, po
# Procedure, shortened: (§3)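 Strains grown on MH agar at 35 °C for 18 h, suspended in gastric mucin. Male KM mice (19–21 g), groups of 10, infected intraperitoneally with 0.5 mL at 5–10× MLD. Four oral dose levels per drug at 1 and 4 h post infection. Mortality followed 7 days; ED50 with 95% confidence limits by Bliss method.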
# Staphylococcus aureus [10] = assay: Antibacterial activity against methicillin-sensitive Staphylococcus aureus 10-6 after 18 hrs by two fold serial dilution method; conditions: 10-6, 18 h; procedure, shortened: as §2
# Escherichia coli [11] = assay: Antibacterial activity against Escherichia coli ATCC 25922 after 18 hrs by two fold serial dilution method; conditions: ATCC 25922, 18 h; procedure, shortened: as §2
# Staphylococcus aureus [12] = assay: Antibacterial activity against methicillin-sensitive Staphylococcus aureus 10-2 after 18 hrs by two fold serial dilution method; conditions: 10-2, 18 h; procedure, shortened: as §2
# Escherichia coli [13] = assay: Antibacterial activity against Escherichia coli 09-2 after 18 hrs by two fold serial dilution method; conditions: 09-2, 18 h; procedure, shortened: as §2
# Klebsiella pneumoniae [14] = assay: Antibacterial activity against Klebsiella pneumoniae 10-3 after 18 hrs by two fold serial dilution method; conditions: 10-3, 18 h; procedure, shortened: as §2
# Pseudomonas aeruginosa [15] = assay: Antibacterial activity against Pseudomonas aeruginosa 10-3 after 18 hrs by two fold serial dilution method; conditions: 10-3, 18 h; procedure, shortened: as §2
# Enterococcus faecalis [16] = assay: Antibacterial activity against Enterococcus faecalis 09-2 after 18 hrs by two fold serial dilution method; conditions: 09-2, 18 h; procedure, shortened: as §2
# Staphylococcus aureus [17] = assay: Antibacterial activity against methicillin-resistant Staphylococcus aureus 10-2 infected KM mouse systemic infection model assessed as decrease in mouse mortality administered orally twice after 1 and 4 hrs post infection measured up to 7 days; conditions: 10-2, po; procedure, shortened: as §3
# Klebsiella pneumoniae [18] = assay: Antibacterial activity against Klebsiella pneumoniae 09-2 after 18 hrs by two fold serial dilution method; conditions: 09-2, 18 h; procedure, shortened: as §2
# [19] = test system: Staphylococcus epidermidis; assay: Antibacterial activity against methicillin-resistant Staphylococcus epidermidis 10-4 after 18 hrs by two fold serial dilution method; conditions: 10-4, 18 h; procedure, shortened: as §1
# Staphylococcus aureus [20] = assay: Antibacterial activity against methicillin-resistant Staphylococcus aureus 10-3 after 18 hrs by two fold serial dilution method; conditions: 10-3, 18 h; procedure, shortened: as §1
# Pseudomonas aeruginosa [21] = assay: Ratio of gemifloxacin ED50 to compound ED50 for Pseudomonas aeruginosa 10-1 infected KM mouse systemic infection model
# Pseudomonas aeruginosa [22] = assay: Antibacterial activity against Pseudomonas aeruginosa 10-1 infected KM mouse systemic infection model assessed as decrease in mouse mortality administered orally twice after 1 and 4 hrs post infection measured up to 7 days; conditions: 10-1, po; procedure, shortened: as §3
# Staphylococcus aureus [23] = assay: Antibacterial activity against methicillin-sensitive Staphylococcus aureus 10-3 after 18 hrs by two fold serial dilution method; conditions: 10-3, 18 h; procedure, shortened: as §2
# Enterococcus faecium [24] = assay: Antibacterial activity against Enterococcus faecium 09-1 after 18 hrs by two fold serial dilution method; conditions: 09-1, 18 h; procedure, shortened: as §2
# Pseudomonas aeruginosa [25] = assay: Antibacterial activity against Pseudomonas aeruginosa 10-2 after 18 hrs by two fold serial dilution method; conditions: 10-2, 18 h; procedure, shortened: as §2
# Staphylococcus aureus [26] = assay: Antibacterial activity against methicillin-resistant Staphylococcus aureus 10-2 after 18 hrs by two fold serial dilution method; conditions: 10-2, 18 h; procedure, shortened: as §1
# Enterococcus faecium [27] = assay: Antibacterial activity against Enterococcus faecium 09-6 after 18 hrs by two fold serial dilution method; conditions: 09-6, 18 h; procedure, shortened: as §2
# Escherichia coli [28] = assay: Antibacterial activity against Escherichia coli 10-3 after 18 hrs by two fold serial dilution method; conditions: 10-3, 18 h; procedure, shortened: as §2
# [29] = test system: Staphylococcus epidermidis; assay: Antibacterial activity against methicillin-resistant Staphylococcus epidermidis 10-1 after 18 hrs by two fold serial dilution method; conditions: 10-1, 18 h; procedure, shortened: as §1
# [30] = test system: Staphylococcus epidermidis; assay: Antibacterial activity against methicillin-sensitive Staphylococcus epidermidis 10-1 after 18 hrs by two fold serial dilution method; conditions: 10-1, 18 h; procedure, shortened: as §2
# Staphylococcus aureus [31] = assay: Antibacterial activity against Staphylococcus aureus ATCC 25923 after 18 hrs by two fold serial dilution method; conditions: ATCC 25923, 18 h; procedure, shortened: as §2
# Pseudomonas aeruginosa [32] = assay: Antibacterial activity against Pseudomonas aeruginosa ATCC 27853 after 18 hrs by two fold serial dilution method; conditions: ATCC 27853, 18 h; procedure, shortened: as §2
# Escherichia coli [33] = assay: Antibacterial activity against Escherichia coli 10-1 after 18 hrs by two fold serial dilution method; conditions: 10-1, 18 h; procedure, shortened: as §2
# Staphylococcus aureus [34] = assay: Antibacterial activity against methicillin-sensitive Staphylococcus aureus 10-1 after 18 hrs by two fold serial dilution method; conditions: 10-1, 18 h; procedure, shortened: as §2
# Enterococcus faecium [35] = assay: Antibacterial activity against Enterococcus faecium 09-5 after 18 hrs by two fold serial dilution method; conditions: 09-5, 18 h; procedure, shortened: as §2
# Klebsiella pneumoniae [36] = assay: Antibacterial activity against Klebsiella pneumoniae 10-3 infected KM mouse systemic infection model assessed as decrease in mouse mortality administered orally twice after 1 and 4 hrs post infection measured up to 7 days; conditions: 10-3, po; procedure, shortened: as §3
# Escherichia coli [37] = assay: Antibacterial activity against Escherichia coli 09-3 after 18 hrs by two fold serial dilution method; conditions: 09-3, 18 h; procedure, shortened: as §2
# Klebsiella pneumoniae [38] = assay: Antibacterial activity against Klebsiella pneumoniae 10-1 after 18 hrs by two fold serial dilution method; conditions: 10-1, 18 h; procedure, shortened: as §2
# Escherichia coli [39] = assay: Antibacterial activity against Escherichia coli 10-2 after 18 hrs by two fold serial dilution method; conditions: 10-2, 18 h; procedure, shortened: as §2
# [40] = test system: Staphylococcus epidermidis; assay: Ratio of gemifloxacin ED50 to compound ED50 for methicillin-resistant Staphylococcus epidermidis 10-4 infected KM mouse systemic infection model
# Escherichia coli [41] = assay: Antibacterial activity against Escherichia coli 09-1 after 18 hrs by two fold serial dilution method; conditions: 09-1, 18 h; procedure, shortened: as §2
# Enterococcus faecium [42] = assay: Antibacterial activity against Enterococcus faecium 09-4 after 18 hrs by two fold serial dilution method; conditions: 09-4, 18 h; procedure, shortened: as §2
# Enterococcus faecium [43] = assay: Antibacterial activity against Enterococcus faecium 09-3 after 18 hrs by two fold serial dilution method; conditions: 09-3, 18 h; procedure, shortened: as §2
# Pseudomonas aeruginosa [44] = assay: Antibacterial activity against Pseudomonas aeruginosa 10-1 after 18 hrs by two fold serial dilution method; conditions: 10-1, 18 h; procedure, shortened: as §2
# Enterococcus faecalis [45] = assay: Antibacterial activity against Enterococcus faecalis 09-1 after 18 hrs by two fold serial dilution method; conditions: 09-1, 18 h; procedure, shortened: as §2
# Staphylococcus aureus [46] = assay: Antibacterial activity against methicillin-resistant Staphylococcus aureus 10-1 after 18 hrs by two fold serial dilution method; conditions: 10-1, 18 h; procedure, shortened: as §1
# [47] = test system: Staphylococcus epidermidis; assay: Antibacterial activity against methicillin-resistant Staphylococcus epidermidis 10-4 infected KM mouse systemic infection model assessed as decrease in mouse mortality administered orally twice after 1 and 4 hrs post infection measured up to 7 days; conditions: 10-4, po; procedure, shortened: as §3
compound,measurement,setting,value
NCC1CN(c2nc3c(cc2F)c(=O)c(C(=O)O)cn3C2CC2)C/C1=N\OC(F)F (racemic),Ratio ED50,[1],1.4
same,MIC,Staphylococcus aureus [2],32 µg/mL
same,MIC,Enterococcus faecium [3],32 µg/mL
same,MIC,[4],0.25 µg/mL
same,MIC,Staphylococcus aureus [5],0.008 µg/mL
same,MIC,Staphylococcus aureus [6],0.5 µg/mL
same,MIC,[7],32 µg/mL
same,Ratio ED50,Pseudomonas aeruginosa [8],5.2
same,MIC,Streptococcus pneumoniae,0.03 µg/mL
same,ED50,Escherichia coli [9],5.83 mg/kg
same,MIC,Staphylococcus aureus [10],0.06 µg/mL
same,MIC,Escherichia coli [11],0.008 µg/mL
same,MIC,Staphylococcus aureus [12],4 µg/mL
same,MIC,Escherichia coli [13],32 µg/mL
same,MIC,Klebsiella pneumoniae [14],0.5 µg/mL
same,MIC,Pseudomonas aeruginosa [15],4 µg/mL
same,MIC,Enterococcus faecalis [16],8 µg/mL
same,ED50,Staphylococcus aureus [17],14.3 mg/kg
same,MIC,Klebsiella pneumoniae [18],32 µg/mL
same,MIC,[19],2 µg/mL
same,MIC,Staphylococcus aureus [20],16 µg/mL
same,Ratio ED50,Pseudomonas aeruginosa [21],6.1
same,ED50,Pseudomonas aeruginosa [22],21.3 mg/kg
same,MIC,Staphylococcus aureus [23],0.06 µg/mL
same,MIC,Enterococcus faecium [24],32 µg/mL
same,MIC,Pseudomonas aeruginosa [25],32 µg/mL
same,MIC,Staphylococcus aureus [26],1 µg/mL
same,MIC,Enterococcus faecium [27],0.06 µg/mL
same,MIC,Escherichia coli [28],8 µg/mL
same,MIC,[29],4 µg/mL
same,MIC,[30],64 µg/mL
same,MIC,Staphylococcus aureus [31],0.015 µg/mL
same,MIC,Pseudomonas aeruginosa [32],0.5 µg/mL
same,MIC,Escherichia coli [33],16 µg/mL
same,MIC,Staphylococcus aureus [34],0.015 µg/mL
same,MIC,Enterococcus faecium [35],16 µg/mL
same,ED50,Klebsiella pneumoniae [36],100 mg/kg
same,MIC,Escherichia coli [37],16 µg/mL
same,MIC,Klebsiella pneumoniae [38],0.015 µg/mL
same,MIC,Escherichia coli [39],0.5 µg/mL
same,Ratio ED50,[40],1.4
same,MIC,Escherichia coli [41],16 µg/mL
same,MIC,Enterococcus faecium [42],0.125 µg/mL
same,MIC,Enterococcus faecium [43],16 µg/mL
same,MIC,Pseudomonas aeruginosa [44],0.5 µg/mL
same,MIC,Enterococcus faecalis [45],4 µg/mL
same,MIC,Staphylococcus aureus [46],16 µg/mL
same,ED50,[47],16.9 mg/kg
